Results from ChEMBL document CHEMBL1130129, “Immunologically specific activation of a cephalosporin derivative of mitomycin C by monoclonal antibody beta-lactamase conjugates” (J Med Chem, 1997).

Experiments:
[1] = substrate: CO[C@@]12[C@H](COC(N)=O)C3=C(C(=O)C(C)=C(NCC4=C(C(=O)O)N5C(=O)[C@@H](NC(=O)CCCC(=O)O)[C@H]5SC4)C3=O)N1C[C@@H]1N[C@@H]12; assay: (§1) Determination of kinetic constant (Km) for hydrolysis by beta-lactamase from Enterobacter cloacae 99
Procedure, shortened: (§2)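 Purified E. cloacae β-lactamase (0.1 µg/mL) added to prodrug in PBS pH 7.2 containing 12.5 µg/mL bovine serum albumin, 23 °C; β-lactam hydrolysis followed by loss of absorbance at 260 nm. Initial velocities taken from linear portions of absorbance-time plots and used to derive kinetic constants.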

[2] = substrate: CO[C@@]12[C@H](COC(N)=O)C3=C(C(=O)C(C)=C(NCC4=C(C(=O)O)N5C(=O)[C@@H](NC(=O)Cc6ccccc6)[C@H]5SC4)C3=O)N1C[C@@H]1N[C@@H]12; assay: as §1; procedure, shortened: as §2
[3] = substrate: O=C(Cc1ccccc1)N[C@@H]1C(=O)N2C(C(=O)O)=C(COC(=O)Nc3ccc(N(CCCl)CCCl)cc3)CS[C@H]12; assay: as §1; procedure, shortened: as §2
[4] = substrate: O=C(O)CCCC(=O)N[C@@H]1C(=O)N2C(C(=O)O)=C(COC(=O)Nc3ccc(N(CCCl)CCCl)cc3)CS[C@H]12; assay: as §1; procedure, shortened: as §2

B1: Beta-lactamase (Enterobacter cloacae), P05364 (protein)
chain: MMRKSLCCALLLGISCSALATPVSEKQLAEVVANTITPLMKAQSVPGMAVAVIYQGKPHYYTFGKADIAANKPVTPQTLFELGSISKTFTGVLGGDAIARGEISLDDAVTRYWPQLTGKQWQGIRMLDLATYTAGGLPLQVPDEVTDNASLLRFYQNWQPQWKPGTTRLYANASIGLFGALAVKPSGMPYEQAMTTRVLKPLKLDHTWINVPKAEEAHYAWGYRDGKAVRVSPGMLDAQAYGVKTNVQDMANWVMANMAPENVADASLKQGIALAQSRYWRIGSMYQGLGWEMLNWPVEANTVVEGSDSKVALAPLPVAEVNPPAPPVKASWVHKTGSTGGFGSYVAFIPEKQIGIVMLANTSYPNPARVEAAYHILEALQ
Km [1]: 119 µM | Km [2]: 48.9 µM | Km [3]: 7 µM | Km [4]: 43.2 µM
